This is an account of results in ChEMBL document CHEMBL1914282 (J Med Chem, 2011).

For experiment [1], the target named is T1, G-protein coupled receptor 35 (Homo sapiens, UniProt Q9HC97). Briefly: Agonist activity at GPR35 in human HT-29 cells after 1 hr by dynamic mass redistribution assay in presence of 64 uM GPR35 antagonist SPB05142. It counts as functional, cell-based.
For experiment [2], the target named is T1, G-protein coupled receptor 35. Briefly: Agonist activity at GPR35 in human HT-29 cells after 1 hr by dynamic mass redistribution assay. It counts as functional, cell-based. The essentials:
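HT-29 monolayer grown overnight on resonant waveguide grating biosensor plates. Cells washed twice, held in HBSS (20 mM Hepes, pH 7.1) for 1 h at 26 °C, then a 2 min baseline taken before compound addition. Response recorded as resonant wavelength shift (pm) over 1 h. Compounds diluted from 10 mM DMSO stocks.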

Experiment [3] shares this target. Briefly: Agonist activity at GPR35 in human HT-29 cells after 1 hr by dynamic mass redistribution assay in presence of GPR35 antagonist SPB05142. It counts as functional, cell-based.
Experiment [4] has the same target. Briefly: Agonist activity at GPR35 in human U20S cells expressing beta-lactamase and GPR35-GA14-VP16 transcription factor fusion protein assessed as transcriptional activation after 5 hrs by tango beta-arrestin translocation reporter assay. The class given is functional, cell-based, U2OS. Conditions: for pEC50: read-out: EC50; for EC50: u2os. The essentials: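 Tango GPR35-bla U2OS cells, which express GPR35–TEV site–Gal4-VP16 and β-arrestin/TEV protease, seeded at 10000 cells/well and cultured overnight. Ligand stimulation for 5 h at 37 °C/5% CO2, then 2 h with LiveBLAzer FRET B/G substrate.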
For orientation: Reporter assays use an easily measured gene product as a stand-in for the process of interest.

The target is the same in experiment [5]. Description: Agonist activity at GPR35 in human U20S cells expressing beta-lactamase and GPR35-GA14-VP16 transcription factor fusion protein assessed as transcriptional activation after 5 hrs by tango beta-arrestin translocation reporter assay relative to zaprinast. It counts as functional, cell-based. Conditions: U2OS. In a few lines: (§1)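 Tango GPR35-bla U2OS cells, which express GPR35–TEV site–Gal4-VP16 and β-arrestin/TEV protease, seeded at 10000 cells/well and cultured overnight. Ligand stimulation for 5 h at 37 °C/5% CO2, then 2 h with LiveBLAzer FRET B/G substrate. Coumarin:fluorescein ratio read as reporter response, doses up to 128 μM, n = 4.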

For experiment [6] the target is unchanged. Briefly: Agonist activity at GPR35 in human HT-29 cells assessed as desensitization of 1 uM zaprinast-induced DMR after 1 hr by dynamic mass redistribution assay. It counts as functional, cell-based.
The target is the same in experiment [7]. Briefly: Agonist activity at GPR35 in human HT-29 cells after 1 hr by dynamic mass redistribution assay relative to zaprinast. Also noted: concentration or dose not given beside the values. The class given is functional, cell-based. The essentials:
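HT-29 monolayer grown overnight on resonant waveguide grating biosensor plates. Cells washed twice, held in HBSS (20 mM Hepes, pH 7.1) for 1 h at 26 °C, then a 2 min baseline taken before compound addition. Response recorded as resonant wavelength shift (pm) over 1 h. […] Compounds diluted from 10 mM DMSO stocks.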

Experiment [8] has as its system HT-29. Briefly: Induction of dynamic mass redistribution in human HT-29 cells transfected with receptor-targeting iRNA-based shRNA for GPR35 knock out at 10 uM. The class given is functional, cell-based. In a few lines:
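HT-29 seeded on biosensor plates at 5000 cells/well, 24 h at 37 °C. Transiently transfected with GFP-tagged shRNA plasmids against human GPR35, or control plasmid, at 0.05 μg DNA per well. Medium changed on day 3. About 48 h post-transfection, DMR agonist assay run with compounds at 10 μM, four replicates.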

Experiment [9] concerns the target T1, G-protein coupled receptor 35. Briefly: Agonist activity at GPR35 in human U20S cells expressing beta-lactamase and GPR35-GA14-VP16 transcription factor fusion protein assessed as transcriptional activation up to 128 uM after 5 hrs by tango beta-arrestin translocation reporter assay. It counts as functional, cell-based. Conditions: U2OS. In a few lines:
as §1

For experiment [10] the target is unchanged. Briefly: Agonist activity at GPR35 in human HT-29 cells assessed as receptor internalization at 1 uM after 1 hr by fluorescence imaging. The class given is functional, cell-based. The essentials:
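HT-29 seeded in chamber slides at 10000 cells/well and grown 24 h at 37 °C. Cells exposed to compound or DMSO for 1 h at 37 °C, fixed in 4% formaldehyde, then blocked and permeabilized. Stained with anti-GPR35 (intracellular domain, 1:500, 24 h), then a fluorescent secondary antibody (1:500, 1 h, room temperature). GPR35 location assessed by confocal imaging.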

pEC50, pIC50: −log10 of the molar value. Calls of active or inactive are those of the source. The rule behind the calls is not given here.

T1 sequence (Q9HC97 whole entry): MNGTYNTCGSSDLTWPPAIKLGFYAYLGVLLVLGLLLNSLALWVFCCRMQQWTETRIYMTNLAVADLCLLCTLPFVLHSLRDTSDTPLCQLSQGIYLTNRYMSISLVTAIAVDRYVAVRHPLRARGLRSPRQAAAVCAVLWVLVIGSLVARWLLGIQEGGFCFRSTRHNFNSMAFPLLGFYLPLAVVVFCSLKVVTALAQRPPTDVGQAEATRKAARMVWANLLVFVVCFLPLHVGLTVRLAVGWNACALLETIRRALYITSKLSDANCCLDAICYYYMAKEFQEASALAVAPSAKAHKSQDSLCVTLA

As to `CC1=C(C#N)C(=C(C#N)C#N)OC1(c1ccccc1)C(F)(F)F` (configuration not stated), the result in experiment [1] and in experiment [3] was inactive. The pEC50 in experiment [2] is 5.46; in experiment [4] it was below 4.30. The values for the Activity in experiment [5] and in experiment [7] were 14% and 99%, respectively. In experiment [6], the pIC50 was 5.71.
`CCCCCCCCCCCCCCCc1c(C(=O)O)sc2c(Br)csc12` had a pEC50 in experiment [2] of 5.34. The EC50 entry in experiment [4] is “Not Active”. Also, the pIC50 in [6] is 5.23.
Regarding `CC1=C(C#N)C(=C(C#N)C#N)OC1(C)C`, the result in experiment [1], in [3] and in [8] was inactive. The negative logarithm of the EC50 (pEC50) in [2] is 4.77; in experiment [4], below 4.30. Also, the result in [5] was Active. Moreover, in [6], the pIC50 was 4.92. The same compound yielded an Activity in experiment [7] of 87%.
On to `CC1=C(C#N)C(=C(C#N)C#N)OC1(C)c1c(F)c(F)c(F)c(F)c1F` (configuration not stated), for which the pEC50 in [2] was 5.47. Besides, the EC50 result in experiment [4] is reported as “Not Active”. Besides, the pIC50 in [6] was 5.35.
In experiment [2], `CC1=C(C#N)C(=C(C#N)C#N)OC1(C)c1ccc(F)cc1F` (configuration not stated) gave a pEC50 of 4.27. Further, in experiment [4], the EC50 result was “Not Active”. The pIC50 in experiment [6] is 4.31.
`CCCCCCc1c(C(=O)O)sc2ccsc12`: the outcome in [1] and in experiment [3] was Active. Besides, the negative logarithm of the EC50 (pEC50) is 5.46 in experiment [2] and below 4.30 in [4]. Besides, the Activity was 20% in experiment [5] and 99% in [7]. In addition, in experiment [6], the pIC50 was 5.83.
In the case of `CCOC(=O)c1sc2c(Br)csc2c1C`, the EC50 entry in experiment [4] is recorded as “Not Active”.
For `Cc1csc2c1sc1cc(C(=O)O)sc12`, the outcome in experiment [1] and in experiment [3] was Active. Moreover, the pEC50 in [2] is 5.22; in [4], below 4.30. The values for the Activity in experiment [5] and in experiment [7] were 19% and 118%, respectively. Besides, in experiment [6], the pIC50 is 5.22. In addition, the result in [8] was inactive.
For the compound `CCCCCCCCCCCc1c(C(=O)O)sc2c(Br)csc12`, the result in experiment [1] and in experiment [3] was inactive. Moreover, the pEC50 in experiment [2] is 5.72; in experiment [4] it was 4.64. The Activity is 55% in experiment [5] and 87% in experiment [7]. The pIC50 in experiment [6] is 6.24.
Consider `CCCOc1ccccc1-c1nc2[nH]nnc2c(=O)[nH]1`, for which, in [8], the result was inactive.
For `CC1=C(C#N)C(=C(C#N)C#N)OC1(C)c1ccc(Cl)c(Cl)c1Cl` (configuration not stated), the result in experiment [9] was inactive. For the same compound, the result in [1] and in experiment [3] was Active. This compound also gave a negative-log EC50 (pEC50) in experiment [2] of 4.95. In addition, the pIC50 in [6] is 4.99. In [7], this compound displayed an Activity of 90%.
As to `CC1=C(C#N)C(=C(C#N)C#N)OC1(C)c1ccc(Cl)c(Cl)c1` (configuration not stated), the outcome in experiment [1], in experiment [3] and in experiment [8] was inactive. For the same compound, the pEC50 in [2] was 7.49; in [4], 4.99. For the same compound, the figures for the Activity in experiment [5] and in experiment [7] were 29% and 97%, respectively. Also, the pIC50 in experiment [6] was 7.22.
As for `CC1=C(C#N)C(=C(C#N)C#N)OC12CCCCC2`, the outcome in experiment [1], in experiment [3] and in experiment [5] was Active. In addition, the results for the pEC50 in experiment [2] and in [4] were 4.34 and below 4.30, respectively. In addition, in [6], the pIC50 is 4.79. Besides, the Activity in [7] was determined as 106%.
`CCCCc1ccc(C2(C)OC(=C(C#N)C#N)C(C#N)=C2C)cc1` (configuration not stated) had a pEC50 in experiment [2] of 4.82. The EC50 result in experiment [4] is on record as “Not Active”. In addition, the pIC50 in experiment [6] is 5.19.
Consider `CC1=C(C#N)C(=C(C#N)C#N)OC12c1ccccc1-c1ccccc12`, for which the outcome in experiment [9], in experiment [1] and in experiment [3] was inactive. Further, in experiment [2], the pEC50 is 5.18. Moreover, the pIC50 in experiment [6] is 4.67. The same compound gave an Activity in [7] of 90%.
`CCCCCCCCc1c(C(=O)O)sc2c(Br)csc12`: the result in experiment [1] and in experiment [3] was inactive. Besides, the pEC50 is 5.84 in experiment [2] and below 4.30 in experiment [4]. The Activity in experiment [5] is 8%; in [7], 103%. Further, the negative logarithm of the IC50 (pIC50) in [6] is 5.98.
For `O=C(O)c1cc2sccc2s1`, the pEC50 in experiment [2] is 4.37. The EC50 entry in experiment [4] is “Not Active”. The pIC50 in experiment [6] was 4.24.
Regarding `CCCCCCc1csc2cc(C(=O)O)sc12`, the outcome in experiment [1] and in experiment [3] was inactive. For the same compound, the values for the pEC50 in [2] and in experiment [4] were 5.03 and below 4.30, respectively. Further, the Activity is 9% in [5] and 103% in [7]. The pIC50 in experiment [6] is 5.33.
For `Cc1c(C(=O)O)sc2c(Br)csc12`, the outcome in [1], in experiment [3] and in [8] was inactive. In addition, the outcome in experiment [10] was Active. Besides, the pEC50 was 7.19 in [2] and 4.82 in [4]. Besides, the results for the Activity in [5] and in [7] were 104% and 105%, respectively. In experiment [6], the negative-log IC50 (pIC50) is 6.96.
Regarding `CCCCCCCCCCCCCc1c(C(=O)O)sc2c(Br)csc12`, the result in [9], in experiment [1], in experiment [3] and in experiment [5] was inactive. This compound also had a pEC50 in [2] of 5.64. Further, in [4], the EC50 result is on record as “Not Active”. Besides, the negative logarithm of the IC50 (pIC50) in [6] is 5.73. This compound also yielded an Activity in experiment [7] of 77%.

What is called pEC50 is the negative decadic logarithm of the EC50, by convention in mol/L. Broadly, the pIC50 is the negative decadic logarithm of the IC50, by convention in mol/L.
